Our source for the Kd values is the RNAGym collection of RNA variant scans (doi:10.1038/nmeth.2970).

The labels stand for the following.
B1: NELF-E aptamer (parent)
chain: CCCAACGACUGCCGAGCGAGAUUACGCUUGAGCGCCCCACUGAGGAUGCCCACGGGCGAUUGGGGCACGG

This data set covers variants of B1. The data set can be described thus: HiTS-RAP. Conditions: with NELF-E (Drosophila). The method, boiled down:
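Kd came from weighted Hill fits to the first binding curve, with intensities normalised to sequencing intensity and averaged per sequence, keeping only fits whose variance was below 1,000,000. That curve was imaged on an Illumina GAIIx flowcell, where sequenced aptamer DNA templates with a T7 promoter and ter site had been transcribed in situ by T7 RNA polymerase and halted by GST-Tus (30 minutes, 37°C). Before each image, clusters equilibrated for 30 minutes at room temperature with NELF-E-mOrange at 0.064 to 1000 nM in HEPES binding buffer.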
As to G14U A67U, the equilibrium dissociation constant (Kd) came out at 6.23 nM.
For G14U U41G the value was 6.33 nM; for G14U U41A, 51.7 nM; for A15U C57U, 14.3 nM.
For the variant G16U C37U, the equilibrium dissociation constant (Kd) came to 21.9 nM.
Turning to A15G U41G, the Kd is 5.7 nM.
For C17G G30A, the equilibrium dissociation constant (Kd) stood at 3.42 nM.
For the variant G16A U23G, the Kd is 6.04 nM.
The result for C17G C33U reads 5.64 nM; that for C17G C50U, 15.9 nM; that for C17G G65U, 7.17 nM.
The result for C17A U23G reads 5.06 nM; that for G16U A52U, 19.7 nM; that for G16U A52G, 4.81 nM.
For the variant G14U G64A, the dissociation constant Kd turned out to be 6.6 nM.
As to C17G U29C, the equilibrium dissociation constant (Kd) came to 4.96 nM.
For C17G U29G the value was 4.86 nM.
Take G16U C17U: the equilibrium dissociation constant (Kd) is 6.11 nM.
For G16U C17G the value was 5.95 nM; for A15G A24G, 6.12 nM; for C17A, 4.3 nM.
The result for C17G reads 5.02 nM.
For G16U A21U the value was 6.82 nM; for G16U A21G, 5.22 nM; for G16U, 5.88 nM.
Take G16A: the dissociation constant Kd was 5.27 nM.
For G16C the value was 4.81 nM; for G16U A19G, 6.97 nM.
Consider G16U A19U, for which the dissociation constant (Kd) was determined as 5.21 nM.
Take A15U U29A: the equilibrium dissociation constant (Kd) amounted to 5.96 nM.
The result for A15U U29G reads 6.83 nM; that for C17G G62A, 28.8 nM.
The result for G16U U41C reads 76.2 nM; that for G16U U41G, 6.39 nM; that for A15G, 4.77 nM.
For A15C the value was 4 nM.
In the case of A15U, the dissociation constant (Kd) came out at 5.65 nM.
On to G16U A39U, for which the Kd is 23.5 nM.
The result for G16U A39G reads 8.49 nM.
On to G16U G18A, for which the dissociation constant Kd is 7.17 nM.
With G16A G20U, the Kd worked out at 7.98 nM.
As for A15G U22G, the equilibrium dissociation constant (Kd) stood at 5.78 nM.
For G16U G30A the value was 4.95 nM; for A15G A21G, 5.12 nM; for G16U C57U, 8.22 nM.
As to A15U G34A, the equilibrium dissociation constant (Kd) is 11.8 nM.
For G16U A24G, the equilibrium dissociation constant (Kd) is 7.15 nM.
As to G16U G56A, the dissociation constant (Kd) turned out to be 13.2 nM.
On to G14U C17G, for which the Kd amounted to 6.27 nM.
The result for G14U C17U reads 6.1 nM; that for A15G G16A, 8.29 nM; that for A15G G16U, 5.48 nM.
For G14U C33U, the Kd was 5.15 nM.
Consider A15G C17G, for which the equilibrium dissociation constant (Kd) amounted to 5.93 nM.
For G14U C40U the value was 53.4 nM; for G14U C40G, 9.9 nM.
The result for A15U C17G reads 7.12 nM.
Take G16U U22G: the Kd is 6.64 nM.
For A15U A24G the value was 6.86 nM.
The result for G16U G65U reads 7.8 nM; that for C17G G63U, 10.3 nM; that for G14U G54A, 12.6 nM.
For G14U C36U the value was 8.6 nM; for G14U U29A, 5.7 nM.
With G14U U29G, the Kd stood at 6.2 nM.
With G14U U29C, the dissociation constant Kd came out at 7.48 nM.
The result for G14U G62A reads 19.1 nM; that for G14U G48A, 13.2 nM.
On to G16U G63A, for which the equilibrium dissociation constant (Kd) came out at 15.2 nM.
The result for G16A U41G reads 6.55 nM.
Turning to G14U G26U, the equilibrium dissociation constant (Kd) is 6.16 nM.
The result for G14U G26A reads 5.3 nM; that for C17G A39G, 8.44 nM.
For G14U C57U the value was 5.72 nM; for G16U C66U, 5.92 nM.
On to G16U C25G, for which the Kd came to 7.48 nM.
The result for A15G U29G reads 5.98 nM; that for C17G G26A, 5.44 nM.
For G16A U29G, the Kd was 5.1 nM.
The result for C17G U22G reads 4.82 nM.
For C17G U22C, the Kd is 5.02 nM.
Turning to G16U G26U, the Kd came out at 7.33 nM.
With G16U G26A, the dissociation constant Kd was found to be 4.92 nM.
For A15U A19G the value was 9.2 nM; for C17G U28C, 8.7 nM.
The result for C17G U28G reads 6.4 nM; that for C17G A21G, 6.68 nM; that for C17G A67G, 5.71 nM.
For G14U C37U the value was 21.2 nM; for G14U G18U, 7.17 nM.
Turning to G14U G18A, the dissociation constant (Kd) is 6.29 nM.
For the variant G16U G20U, the Kd was determined as 7.39 nM.
For the variant C17G A19G, the Kd was 5.02 nM.
Take C17G A19U: the equilibrium dissociation constant (Kd) was determined as 7.26 nM.
For G16A U22G the value was 6.17 nM; for G14U G55A, 7.48 nM; for G14U G55U, 9.69 nM.
For G14U G34A the value was 6.18 nM; for G14U G34U, 5.16 nM; for G16U A31U, 6.75 nM.
For G16U A31G the value was 8.32 nM; for C17G G55U, 7.51 nM.
As for C17G G55A, the dissociation constant (Kd) is 7.03 nM.
As to C17G C36U, the Kd was 9.05 nM.
For A15U U22G the value was 6.74 nM.
For G16U U61C, the Kd stood at 77.5 nM.
With G16U U61A, the dissociation constant Kd amounted to 33.3 nM.
The result for A15U G16U reads 8.03 nM; that for C17G C38U, 7.29 nM.
For G16U U29G the value was 6.38 nM; for G16U U29C, 6.55 nM.
For A15U A67G the value was 4.18 nM; for C17G G18A, 6.63 nM.
On to C17G G18C, for which the equilibrium dissociation constant (Kd) is 6.41 nM.
On to C17G G18U, for which the Kd is 6.33 nM.
The result for A15G U23G reads 5.24 nM.
Regarding G16U U23G, the dissociation constant Kd was 5.85 nM.
The result for G14U G20A reads 6.93 nM.
The result for G14U G20U reads 6.93 nM; that for G14U G63U, 12.8 nM.
On to G14U G63A, for which the Kd was 11.9 nM.
The result for A15G A19G reads 6.95 nM; that for G14U G56U, 7.18 nM; that for G14U G56A, 9.7 nM.
For C17G G20A the value was 5.92 nM; for C17G G20U, 6.58 nM; for G14U G65U, 8.73 nM.
The result for G14U G65A reads 6.7 nM; that for A15U U23G, 5.84 nM.
For G14U C38U, the equilibrium dissociation constant (Kd) was found to be 9.69 nM.
For the variant C17G C57U, the equilibrium dissociation constant (Kd) was 5.45 nM.
Consider G14U U28G, for which the Kd was 9.45 nM.
As for G16U G64A, the Kd was 7.51 nM.
For the variant C17G A24G, the Kd was determined as 5.52 nM.
Take C17G C25U: the Kd turned out to be 5.39 nM.
The result for C17G C25G reads 4.76 nM; that for G14U U61A, 36 nM.
Regarding G14U U61C, the Kd is 86.8 nM.
As to G14U U47A, the Kd worked out at 9.21 nM.
The result for G16U G55U reads 8.69 nM; that for G16U G55A, 7.53 nM; that for G16U G54A, 16.2 nM.
For G16U G42A the value was 36.6 nM; for C17G C40G, 5.54 nM; for G14U G16A, 6.74 nM.
For G14U G16U the value was 7.62 nM; for C17G U23G, 5.45 nM.
Take G16A A24G: the Kd is 6.88 nM.
For A15U U60C the value was 10.7 nM.
For G14U U23G the value was 6.29 nM.
On to G14U C35U, for which the dissociation constant (Kd) came to 10.1 nM.
Take G16U U28G: the Kd is 6.45 nM.
As for A15U G20U, the Kd came out at 7.81 nM.
Consider G16U G34A, for which the Kd turned out to be 9.22 nM.
As for C17G A43G, the Kd is 9.66 nM.
The result for C17G G64A reads 6.78 nM; that for C17G G34A, 8.48 nM.
For the variant C17G A31G, the Kd stood at 5.92 nM.
As to A15U U41C, the Kd came to 82.7 nM.
Regarding A15U U41G, the Kd is 6.49 nM.
Turning to G16A C17G, the dissociation constant (Kd) was 6.2 nM.
Consider G14U C25G, for which the Kd amounted to 8.18 nM.
For G14U C25U the value was 7.71 nM; for G16U A67U, 10.1 nM; for G16U A67G, 5.58 nM.
Regarding G14U U22G, the Kd turned out to be 6.53 nM.
G14U U22C: the Kd worked out at 5.6 nM.

By Kd is commonly meant the concentration at which binding is half-saturated.
